Measurements: ChEMBL document CHEMBL4819149, “A facile reaction to access novel structural sulfonyl-hybridized imidazolyl ethanols as potential DNA-targeting antibacterial agents” (Bioorg Med Chem Lett, 2021)
In brackets after ≈: the same amount, converted by molar mass. Activity calls are given as the source filed them. No cut-off for these calls is given here.

Tests used:
Staphylococcus aureus [1] = assay: Antibacterial activity against methicillin-resistant Staphylococcus aureus assessed as bacterial growth inhibition by broth microdilution method; type: functional
In short: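 MIC read by micro broth dilution; values given in μg/mL.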

Staphylococcus aureus [2] = assay: Antibacterial activity against Staphylococcus aureus ATCC 29213 assessed as bacterial growth inhibition by broth microdilution method; type: functional
In short: (§1)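 MIC values reported in µg/mL, determined by broth microdilution in microdilution plates.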

Pseudomonas aeruginosa [3] = assay: Antibacterial activity against Pseudomonas aeruginosa ATCC 27853 assessed as bacterial growth inhibition by broth microdilution method; type: functional; in short: as §1
Staphylococcus aureus [4] = assay: Antibacterial activity against Staphylococcus aureus assessed as bacterial growth inhibition by broth microdilution method; type: functional; in short: as §1
Pseudomonas aeruginosa [5] = assay: Antibacterial activity against Pseudomonas aeruginosa assessed as bacterial growth inhibition by broth microdilution method; type: functional; in short: as §1
Enterococcus faecalis [6] = assay: Antibacterial activity against Enterococcus faecalis assessed as bacterial growth inhibition by broth microdilution method; type: functional; in short: as §1
Staphylococcus aureus [7] = assay: Antibacterial activity against Staphylococcus aureus ATCC 25923 assessed as bacterial growth inhibition by broth microdilution method; type: functional; in short: as §1
Acinetobacter baumannii = assay: Antibacterial activity against Acinetobacter baumannii assessed as bacterial growth inhibition by broth microdilution method; type: functional; in short: as §1
Escherichia coli [8] = assay: Antibacterial activity against Escherichia coli ATCC 25922 assessed as bacterial growth inhibition by broth microdilution method; type: functional; in short: as §1
Klebsiella pneumoniae = assay: Antibacterial activity against Klebsiella pneumonia assessed as bacterial growth inhibition by broth microdilution method; type: functional; in short: as §1
Escherichia coli [9] = assay: Antibacterial activity against Escherichia coli assessed as bacterial growth inhibition by broth microdilution method; type: functional; in short: as §1
Staphylococcus aureus [10] = assay: Antibacterial activity against methicillin-resistant Staphylococcus aureus measured after 13 passages by broth microdilution method; type: functional, organism-based
Enterococcus faecalis [11] = assay: Potency index, ratio of sulfathiazole MIC to test compound MIC for Enterococcus faecalis assessed as bacterial growth inhibition by broth microdilution method; type: functional
Staphylococcus aureus [12] = assay: Potency index, ratio of norfloxacin MIC to test compound MIC for methicillin-resistant Staphylococcus aureus assessed as bacterial growth inhibition by broth microdilution method; type: functional
[13] = Cytotoxicity against human […] assessed as reduction in cell viability at 100 ug/ml by MTT assay; type: cell-based; conditions: dose 100 µg/ml
In short: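 Endothelial […] were exposed to a range of compound concentrations up to 100 µg/mL, and viability was read by MTT assay.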

Staphylococcus aureus [14] = assay: Potency index, ratio of sulfathiazole MIC to test compound MIC for methicillin-resistant Staphylococcus aureus assessed as bacterial growth inhibition by broth microdilution method; type: functional
DNA [15] = assay: Binding affinity to DNA (unknown origin) assessed as hypochromic shift by UV-vis spectrophotometric analysis; type: nucleic-acid assay
In short: (§2)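 DNA UV-vis absorption spectra were recorded with increasing test compound concentration, following the 260 nm peak intensity and position. Hypochromism was judged by comparing the summed absorbance of free DNA and free compound with the measured absorbance of the compound-DNA complex.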

DNA [16] = assay: Binding affinity to methicillin-resistant Staphylococcus aureus DNA assessed as DNA intercalation by competitive neutral red dye displacement based UV-Vis absorbance analysis; type: nucleic-acid assay
Calf thymus DNA = assay: Binding affinity to calf thymus DNA assessed as DNA intercalation by competitive neutral red dye displacement based UV-Vis absorbance analysis; conditions: Bos taurus
In short: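 Neutral red (NR) competition: absorbance around 530 nm was followed with test compound and increasing calf thymus DNA, compared against free NR titrated with increasing calf thymus DNA.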

DNA [17] = assay: Binding affinity to DNA (unknown origin) assessed as red shift in absorption maxima by UV-vis spectrophotometric analysis; type: nucleic-acid assay; in short: as §2
DNA [18] = assay: Binding affinity to DNA (unknown origin) assessed as increase in maximum absorption peak of DNA at 260 nm by UV-vis spectrophotometric analysis; type: nucleic-acid assay; in short: as §2

Structure (SMILES)	MIC (Staphylococcus aureus [1]) [µg/mL]	MIC (Staphylococcus aureus [2]) [µg/mL]	MIC (Pseudomonas aeruginosa [3]) [µg/mL]	MIC (Staphylococcus aureus [4]) [µg/mL]	MIC (Pseudomonas aeruginosa [5]) [µg/mL]	MIC (Enterococcus faecalis [6]) [µg/mL]	MIC (Staphylococcus aureus [7]) [µg/mL]	MIC (Acinetobacter baumannii) [µg/mL]	MIC (Escherichia coli [8]) [µg/mL]	MIC (Klebsiella pneumoniae) [µg/mL]	MIC (Escherichia coli [9]) [µg/mL]	Activity (Staphylococcus aureus [10])	also measured
CCn1cc(C(=O)O)c(=O)c2cc(F)c(N3CCNCC3)cc21 [NORFLOXACIN]	8 (≈ 25.1 µM)	1 (≈ 3.13 µM)	16 (≈ 50.1 µM)	8 (≈ 25.1 µM)	256 (≈ 802 µM)	256 (≈ 802 µM)	1 (≈ 3.13 µM)	8 (≈ 25.1 µM)	512 (≈ 1600 µM)	256 (≈ 802 µM)	512 (≈ 1600 µM)	inactive	
CCc1nccn1C(CO)CS(=O)(=O)c1ccc(NC(C)=O)cc1 (stereo not given)	32 (≈ 91.1 µM)	16 (≈ 45.5 µM)	64 (≈ 182 µM)	64 (≈ 182 µM)	256 (≈ 728 µM)	32 (≈ 91.1 µM)	64 (≈ 182 µM)	16 (≈ 45.5 µM)	32 (≈ 91.1 µM)	128 (≈ 364 µM)	64 (≈ 182 µM)		
CC(=O)Nc1ccc(S(=O)(=O)CC(CO)n2ccnc2)cc1 (stereo not given)	32 (≈ 99 µM)	32 (≈ 99 µM)	64 (≈ 198 µM)	64 (≈ 198 µM)	128 (≈ 396 µM)	32 (≈ 99 µM)	64 (≈ 198 µM)	64 (≈ 198 µM)	64 (≈ 198 µM)	128 (≈ 396 µM)	64 (≈ 198 µM)		
CC(=O)Nc1ccc(S(=O)(=O)CC(CO)n2cnc(Br)c2)cc1 (stereo not given)	8 (≈ 19.9 µM)	32 (≈ 79.5 µM)	32 (≈ 79.5 µM)	64 (≈ 159 µM)	256 (≈ 636 µM)	8 (≈ 19.9 µM)	64 (≈ 159 µM)	64 (≈ 159 µM)	32 (≈ 79.5 µM)	256 (≈ 636 µM)	64 (≈ 159 µM)		
CCc1nc(C)cn1C(CO)CS(=O)(=O)c1ccc(NC(C)=O)cc1 (stereo not given)	4 (≈ 10.9 µM)	32 (≈ 87.6 µM)	32 (≈ 87.6 µM)	64 (≈ 175 µM)	128 (≈ 350 µM)	16 (≈ 43.8 µM)	128 (≈ 350 µM)	64 (≈ 175 µM)	32 (≈ 87.6 µM)	128 (≈ 350 µM)	64 (≈ 175 µM)	Active	Ratio (Enterococcus faecalis [11]): 32; Ratio (Staphylococcus aureus [12]): 2; Activity [13]: Non-Toxic; Ratio (Staphylococcus aureus [14]): 16; Activity (DNA [15]): Active; Activity (DNA [16]): Active; Activity (Calf thymus DNA): inactive; Activity (DNA [17]): Active; Activity (DNA [18]): Active
CC(=O)Nc1ccc(S(=O)(=O)CC(CO)n2ccnc2C(C)C)cc1 (stereo not given)	16 (≈ 43.8 µM)	16 (≈ 43.8 µM)	64 (≈ 175 µM)	128 (≈ 350 µM)	256 (≈ 700 µM)	32 (≈ 87.6 µM)	64 (≈ 175 µM)	32 (≈ 87.6 µM)	64 (≈ 175 µM)	64 (≈ 175 µM)	64 (≈ 175 µM)		
CC(C)c1nccn1C(CO)CS(=O)(=O)c1ccc(N)cc1 (stereo not given)	16 (≈ 49.5 µM)	64 (≈ 198 µM)	64 (≈ 198 µM)	128 (≈ 396 µM)	256 (≈ 792 µM)	8 (≈ 24.7 µM)	32 (≈ 98.9 µM)	32 (≈ 98.9 µM)	64 (≈ 198 µM)	64 (≈ 198 µM)	128 (≈ 396 µM)		
Nc1ccc(S(=O)(=O)Nc2nccs2)cc1 [SULFATHIAZOLE]	64 (≈ 251 µM)	512 (≈ 2010 µM)	512 (≈ 2010 µM)	512 (≈ 2010 µM)	128 (≈ 501 µM)	512 (≈ 2010 µM)	512 (≈ 2010 µM)	64 (≈ 251 µM)	128 (≈ 501 µM)	128 (≈ 501 µM)	256 (≈ 1000 µM)	inactive	
